Reference: the EternaBench riboswitch data

Tested on: MS2 coat protein
Assay: apparent Kd, MS2 coat protein; higher = weaker binding; RNA-MaP array; FMN 200 µM where present
In short: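 In 100 mM Tris-HCl pH 7.5, 80 mM KCl, 4 mM MgCl2, BSA, DTT, yeast tRNA and Tween-20, SNAP-549-labelled MS2 coat protein was titrated from 0.7 or 1.5 nM, doubling to 3 µM, over designs transcribed by stalled E. coli RNA polymerase on Illumina sequencing-chip clusters. This was done first without ligand, then with ligand held constant. After green signal was normalised to red-channel RNA signal and control-cluster median Fmax, the apparent Kd was taken as the median of filtered per-cluster binding-curve fits.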

[1] = designed as: OFF switch for flavin mononucleotide, no ligand
[2] = ligand present: flavin mononucleotide, designed as: OFF switch for flavin mononucleotide
[3] = designed as: ON switch for flavin mononucleotide, no ligand
[4] = ligand present: flavin mononucleotide, designed as: ON switch for flavin mononucleotide

| Sequence | apparent Kd [1] [nM] | apparent Kd [2] [nM] | apparent Kd [3] [nM] | apparent Kd [4] [nM] |
| --- | --- | --- | --- | --- |
| AUGCUAGUGUGAGGAUAUCAACAUGAGGAUCACCCAUGUUGGAAGUACACGACAUGCGGUACACCUGAGAAGGUACAUUAGCAU | 19.6 | 25.4 | – | – |
| GUUUUUUGUCAUGUACAUGAGGAACAUGAGGAUCACCCAUGUAGAAGGAAUUUUUUUAAGUUUAGUUAGGAUAUACAUAUAUUA | 49 | 24.7 | – | – |
| AGCUGGUGACAGCAUCGAGCAAAACAUGAGGAUCACCCAUGUAGAAGGCUGUACGGUUACCGUACAGAGGAUAUACAAAGCUCG | 6.35 | 8.14 | – | – |
| CGAUAAUAUAGAGGAUAUGUUUAACAUGAGGAUCACCCAUGUGACAUGGGAUUAAUAUAUAACUUACAGAAGGCUAUACAAUCG | 34.1 | 46.9 | – | – |
| GGCUUCUUCACAGGAUAUGGUUUUUUAAGUAUACAUGAGGAUCACCCAUGUCCAGAAGGGUGAGGGUUCGGCGUGCGGUGUCGG | – | – | 384 | 42.7 |
| UGCAUGCUAGGAUAUACGGGACAUUAGGGUUCGUCGUGUGGACAUGAGGAUCACCCAUGUAGAAGGAGCGUGCU | 90 | 345 | – | – |
| AAUUGACACGUAGGAUAUCGAUCUAAUUUAAUUCGAGAAGGACGCACAUGAGGAUCACCCAUGUUUAAUGGAUUAGACAUGUUG | 162 | 328 | – | – |
| GGUACUCAAAGAGUACCAAUACGAACAUGAGGAUCACCCAUGUAGGAUAUGCAAAAGCCGGAGUAGCAGAAGGACAUGUGCCUA | 12.6 | 46.4 | – | – |
| CACGGAUAGUAGAAGGGUGACAUGAGGAUCACCCAUGUACUUAUUUAUUUAUUACUAUUUGAUACACAGGAUAUACUAUCCGUG | – | – | 956 | 279 |
| UUGGGUCGGGAGGAUAUUCGGGCUCAUGGGCUUGGAGAAGGCUCGACAUGAGGAUCACCCAUGUAAGUGUACUU | 153 | 542 | – | – |
| UGCUAGGAUGGGUCUAAUGGACCGCAGGAUAUGCUUGUACAUGAGGAUCACCCAUGUAACAUUGUGCAGAAGGGUGGAUCCACG | – | – | 65.6 | 11.6 |
| CGUCCUCUAGUUAGGAUAUUGUCUCGGAUACGAAACAAGAAGGGACAUGAGGAUCACCCAUGUAAUGAGGACGA | 29.2 | 28.2 | – | – |
| CUUAGACAUGAGGAUCACCCAUGUGAGGAUAUGAUGCGAUCGUGCUGACAUGAUCGCAUCAGAAGGCACAUAUG | 145 | 322 | – | – |
| GCCGGGUAGGCAGGAUAUCCUCGCGCAAACACAUGAGGAUCACCCAUGUACACAAAACGUGAUAUGGAGAAGGGCCGACCCGCA | – | – | 26.6 | 5.28 |
| ACGUAUCAUGUAGGAUAUGACCCAGGAACUUGGUCAGAAGGACAUGAGGAUCACCCAUGUAGAGUAUGUUAGGAUGACGUAUGC | 114 | 150 | – | – |
| AGGAUAAGAAGAACUAUCCAUUGUACAGAAGGCCAACAUGAGGAUCACCCAUGUAAGAAAAGGAUGGAGGAUAUGUAUAGGGCC | – | – | 37.3 | 19.8 |
| GUCAGCUCGUGAGGAUAUACAACACUGCUUCGGCAGCGUAUUAAGAUCACAUGAGGAUCACCCAUGUAGAAGGCACGAGCUGAU | 11.7 | 206 | – | – |
| GACGGGUGGGUAGGAUAUGGCUAUGUCUCAUUGCUAGAAGGACCAGCUGCUACAUGAGGAUCACCCAUGUCGUAGUGCACCCAG | – | – | 189 | 13.1 |
| AUGGUCAUGUUAGGAUAUGACGCGCUGUACGCAUCAGAAGGAACAUGAGGAUCACCCAUGUAUAGAGUAUUAUCGCUUACUCUC | 52.7 | 85.3 | – | – |
| CGUUGUUCCGCAGGAUAUGCAUUGGAUUACAAUGCAGAAGGGCGAUAACAUGAGGAUCACCCAUGUGUGGACAAUAAGGAAGAG | – | – | 811 | 62.1 |
| UUAAACGCAGGAUAUACAUUUUUUUUAUUAUCCUCAUAAAUACAUGAGGAUCACCCAUGUAGAAGGGCGAAAUU | 239 | 210 | – | – |
| GCGUUGUUGUAGAAGGUACAUGAAUACUUUUAAUACCUCAAGUAACAUGAGGAUCACCCAUGUAGUAAGGAUAUACAUGAACGC | – | – | 35.4 | 30.2 |
| AAAUAAAGGACUAAGGAUAUAUCACAUGAAACAUGAGGAUCACCCAUGUAAUAAUACAAAGGGUGAUAGAAGGUAGUCCACAAACA | – | – | 55.7 | 20.5 |
| GCACGAUAUCAGGAUAUGACUAGCCUCGGCUAGUCAGAAGGGAUGACAUGAGGAUCACCCAUGUGAUCACGUGC | 57.2 | 77.9 | – | – |
| GAUCAACAUGAGGAUCACCCAUGUGAGGAUAUGAUACUAUGUACUUCGGUACAUAGUAUCAGAAGGCAUUAGGA | 51.8 | 39.6 | – | – |
| GUGGUCAGACAUGAGGAUCACCCAUGUGGAAUAAAUAACAGACAGGAUAUUAAAUAUAGGAUAUAUAAGAAGGGUCGAUUGGUG | – | – | 91.1 | 91.6 |
| AUAAGCUCGUCAGGAUAUGCAACACUGUGUAAGCAGUGUGGUAUGAUCACAUGAGGAUCACCCAUGUAGAAGGGACGAGCUUAU | 6.53 | 26.9 | – | – |
| UUGGACGUCGUAGUAUAUGUAGGAUAUUCCUACAUGAGGAUCACCCAUGUUGACAUGGAAGAAGGACAGAAGGACGAUGUCCAU | – | – | 144 | 6.12 |

| Sequence | apparent Kd [1] [nM] | apparent Kd [2] [nM] | apparent Kd [3] [nM] | apparent Kd [4] [nM] |
| --- | --- | --- | --- | --- |
| GGUGCGUUUGUGAGGAUAUGCUGGUCCUUGGUUCGGCAGAAGGCACAUGAGGAUCACCCAUGUGGUGUCGUCCC | 33 | 98.6 | – | – |
| GAUAUAGUUGAGAAGGGAAGGGCACAGUCCUCUCUAAAACUACAUGAGGAUCACCCAUGUGGCUUUCAGGAUAUCAGCGCUAAA | 22.5 | 109 | – | – |
| AGAAACUACGAGAAGGACAUGAGGAUCACCCAUGUAACCACUUAGUGGAAUGUAGGAUAUCGUAGUUUCAGGAUCGUGAGAUCA | 6.91 | 9.58 | – | – |
| AUCCUUAACAAGGAUAUCGGGCGGGAAAUUGUUUGAGAAGGUGUGACAUGAGGAUCACCCAUGUGGCGCGUGGG | 317 | 257 | – | – |
| GAUGCGAAUGUGAGGAUAUCGGAGUAUUUAAACUCUGAGAAGGCACAUGAGGAUCACCCAUGUCCGUGCGUCUA | 506 | 130 | – | – |
| CCGAAUAAGCAGGAUAUCGAAUCGGAGACGAUUCGAGAAGGGUUAACAUGAGGAUCACCCAUGUUCCUUAACGG | 19.1 | 20.8 | – | – |
| AGUAGUUCAGGAUAUGAUGUAUGUUACAUGAGGAUCACCCAUGUAGGUCCUGGAAAUGUAUCAGAAGGGAAUAUCU | 108 | 111 | – | – |
| GCGUUGAUGUAGAAGGUACAUGAAUACUUUUAAUACCUCAAGUAACAUGAGGAUCACCCAUGUAGUAAGGAUAUACAUGAACGC | – | – | 34.7 | 29.5 |
| GACGGGCAGCUCGUGAUCCCAUCGCCAGAAGGGCCACAUGAGGAUCACCCAUGUCGUAAAACAAGGCAGGAUAUGGCAGGGAAC | – | – | 9.93 | 5.21 |
| AUCAGGCAAGGAUAUGAUAUAGGACACAUGAGGAUCACCCAUGUCCACCGAACGAUCGUUUCAGAAGGUGCACAGU | 72.8 | 41 | – | – |
| GUCCUACAUGAGGAUCACCCAUGUGAGGAUAUGGUUUCGCUGGCCGUAGCCAGUGGAACCAGAAGGCGCGUGAU | 65.3 | 73.4 | – | – |
| UUAUUAUGUGUAGGAUAUGCAUAUUAUUAUUAUGCAGAAGGACAUGAGGAUCACCCAUGUAUAUUGUUAUUAUAUAUUAUAUAU | 11.5 | 16.7 | – | – |
| UAUGUGUCAGGAUAUUAGUAGUAAAUGAAUAAAAUUAUUACUGAGAAGGGACAUGAGGAUCACCCAUGUGCCUU | 15.9 | 20.3 | – | – |
| AGGGUAUGAACAUGAGGAUCACCCAUGUACCAGGAAACGAAUGAGGAUAUCGAUAGCAAAGCUAUCGAGAAGGCAUGGGACCCU | – | – | 318 | 62.2 |
| GCCAGGAUGUAAGGAUAUGCUGAGGAUAACUCAGCAGAAGGUACAUGAGGAUCACCCAUGUAAACCUAUAAUAAAUAACCUGGC | 11 | 15.4 | – | – |
| CAAUUUAGCGAGAAGGAGCGCCCGUAGGUACAUGAGGAUCACCCAUGUCCUUUGUGCUCUACGCGCUAGGAUAUCGAUAAACAG | 20.9 | 116 | – | – |
| AGCGGCGCGGGCCACCGCAGGACCAGAAGGACAUGAGGAUCACCCAUGUAGCAGAACAGGGCGGUGUAGGAUAUGGCAGGCUCG | 22.5 | 51.6 | – | – |
| GCCUCGCUGUGAGGAUAUUACGCCUACCGGCAAAAUGCGGUUUCAGGUCCGUAAGAAGGCACAUGAGGAUCACCCAUGUAAGAA | 26.7 | 213 | – | – |
| UUUAUGUCAGGAUAUGAGUAGUAGAACAAUAGUACUACUACUCAGAAGGGACAUGAGGAUCACCCAUGUUCUUC | 16.7 | 46.6 | – | – |
| GUUGUUUCUGAGGAUAUUAUUUUAUUCGAUUGAUAAGAAGGCAGUACAUGAGGAUCACCCAUGUGGGUUGUUUG | 60.6 | 122 | – | – |
| UGUUGUUUAGGAUAUACAUGAGGAUCACCCAUGUGACAAAAAUAUUUUACAAAACCAUGUAGAAGGAAAUGGCA | 22.3 | 48.2 | – | – |
| GUAUAUACGUGGUACAUGAGGAUCACCCAUGUGUCUUUACAUGAGGAUAUGGAUUCUAAUUGGAUCCAGAAGGCAUGUAUAUAC | – | – | 73.1 | 27 |
| UUUUAACAUGAGGAUCACCCAUGUGAGGAUAUCGAAAUUUAUAUUUAUAUUUAUAAAACGAGAAGGCACAUUUU | 103 | 119 | – | – |
| AUGCAACAUGAGGAUCACCCAUGUGAGGAUAUCGUAUAAUACUGUUGAAAUAUUUAGACGAGAAGGCACACCGU | 29.7 | 47.3 | – | – |
| GGGUACAUCGGAGGAUAUCAUGUAAAUACAUGAGGAUCACCCAUGUCGAUGGAGACAUCGGAGAUUGAGAAGGCGGAUGUACCG | – | – | 309 | 23.1 |
| AUAUUACGAGGAUAUCGUUUUUAUCACAUGAGGAUCACCCAUGUAAUUUAUGUUUCGUUUCGAGAAGGCGUAAGUU | 19.8 | 22 | – | – |
| CCGAAUAUGCAGGAUAUCGUAUCGGAAACGAUACGAGAAGGGCAAACAUGAGGAUCACCCAUGUUCCUUAACGG | 18.6 | 20.2 | – | – |
